Key:
[1] = target: TSPO (Mus musculus, UniProt P50637); assay: Dynamic PET accumulation and displacement of [18F]VUIIS1008 in healthy mice; type: in vivo
[2] = tested on: TSPO; conditions: cited from earlier work; for enhancement in binding affinity compared to DPA-714: TSPO affinity vs DPA-714
[3] = target: T1, TSPO (Rattus norvegicus, UniProt P16257); assay: Pre-blocking PET study with non-radioactive VUIIS1008 in C6 glioma-bearing rats; type: in vivo; conditions: pre-blocking with VUIIS1008 10 mg/kg, range of 2 rats
In short: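 In C6 glioma-bearing Wistar rats, the non-radioactive ligand (10 mg/kg i.v.) was given 5 min before a radiotracer bolus (1.2 ± 0.2 mCi via jugular catheter). Dynamic PET ran for 60 min with a metabolite-corrected arterial input function. Tumour and contralateral normal-brain TACs were fitted to a 2-tissue, 4-parameter model, and the range from 2 rats is reported.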

[4] = target: T1, TSPO; assay: Dynamic PET with compartmental modeling in C6 glioma-bearing rats; type: in vivo; conditions: for K1 / k2 / k3 / k4: 2-tissue 4-parameter model, n = 5, Mean ± SEM; for %ID/cc (90 min) / K1/k2 / VT=(K1/k2)(1+k3/k4) / k3/k4 (binding potential): C6-glioma bearing rats n = 5, Mean ± SEM
In short: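 Male Wistar rats (10 weeks, ~300 g) were implanted with 1.0 × 10⁵ C6 cells in the right hemisphere 2 weeks before imaging, then catheterised and localised by T₂ MRI. Radiotracer 1.2 ± 0.2 mCi was given as a jugular bolus for 90-min dynamic PET with CT attenuation correction. Arterial input was TLC metabolite-corrected. Tumour and contralateral-brain TACs were fitted with 1- and 2-tissue models to give K₁–k₄, V_T and BP_ND.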

[5] = challenger 10 mg/kg at scan mid-point (30 min)

CCc1cc(CC)n2nc(-c3ccc(OCCF)cc3)c(CC(=O)N(CC)CC)c2n1 [VUIIS1008, 2-(5,7-diethyl-2-(4-(2-fluoroethoxy)phenyl)pyrazolo[1,5-a]pyrimidin-3-yl)-N,N-diethylacetamide]
displacement of [18F]VUIIS1008 from myocardium and lung tissue [1, 5]: rapid and significant displacement
displacement of [18F]VUIIS1008 from renal tissue [1, 5]: partial displacement
enhancement in binding affinity compared to DPA-714 [2]: 36 fold
Ki ([2]; read-out: Ki (binding affinity), TSPO): 0.3 nM

CCc1cc(CC)n2nc(-c3ccc(OCC[18F])cc3)c(CC(=O)N(CC)CC)c2n1 [[^18F]VUIIS1008, 2-(5,7-diethyl-2-(4-(2-[^18F]fluoroethoxy)phenyl)pyrazolo[1,5-a]pyrimidin-3-yl)-N,N-diethylacetamide]
K1/k2 ([3]; normal brain): 0.059 – 0.061
VT=(K1/k2)(1+k3/k4) ([3]; normal brain): 0.380 – 0.615
k3/k4 (binding potential) ([3]; normal brain): 4.888 – 13.507
K1/k2 ([3]; tumor): 0.124 – 0.143
VT=(K1/k2)(1+k3/k4) ([3]; tumor): 0.618 – 0.767
k3/k4 (binding potential) ([3]; tumor): 3.972 – 4.368
binding reversibility in healthy, TSPO-rich tissues ([1]; dynamic PET): reversible binding
VT ratio between tumor and normal brain ([4]; C6 glioma-bearing rats): 6.0
clearance of tracer from plasma ([4]; C6 glioma-bearing rats, n = 6): cleared rapidly
K1 ([4]; normal brain): 0.881 ± 0.392
k2 ([4]; normal brain): 2.078 ± 1.666
k3 ([4]; normal brain): 0.172 ± 0.070
k4 ([4]; normal brain): 0.037 ± 0.004
%ID/cc (90 min) ([4]; normal brain): 0.103 ± 0.031 %ID/cc
K1/k2 ([4]; normal brain): 0.86 mL/g
VT=(K1/k2)(1+k3/k4) ([4]; normal brain): 4.210 ± 1.612
k3/k4 (binding potential) ([4]; normal brain): 4.435 ± 1.387
K1/k2 ([4]; normal brain, listed as 18F-VUIIS1008): 0.855 ± 0.325 mL/g
K1 ([4]; tumor (C6 glioma)): 0.709 ± 0.306
k2 ([4]; tumor (C6 glioma)): 0.442 ± 0.101
k3 ([4]; tumor (C6 glioma)): 0.113 ± 0.013
k4 ([4]; tumor (C6 glioma)): 0.009 ± 0.002
%ID/cc (90 min) ([4]; tumor): 0.310 ± 0.051 %ID/cc
K1/k2 ([4]; tumor): 1.90 mL/g
VT=(K1/k2)(1+k3/k4) ([4]; tumor): 25.224 ± 10.035
k3/k4 (binding potential) ([4]; tumor): 12.63
K1/k2 ([4]; tumor, listed as 18F-VUIIS1008): 1.902 ± 0.816 mL/g
k3/k4 (binding potential) ([4]; tumor, listed as 18F-VUIIS1008): 12.634 ± 1.406
enhancement in binding affinity compared to DPA-714 [2]: approximately 36 fold

Source: article PMC4372299 (Molecular imaging and biology : MIB : the official …, 2014)
